Results from ChEMBL document CHEMBL4382192, “Discovery of a potent dual ALK and EGFR T790M inhibitor” (Eur J Med Chem, 2017).

Experiments:
[1] = test system: Receptor-type tyrosine-protein kinase FLT3 (Homo sapiens), P36888 [R834Q]; experiment: Binding affinity to human partial length FLT3 R834Q mutant (V592 to Y969 residues) expressed in mammalian expression system assessed as residual binding level at 1 uM by Kinomescan method relative to control
Method in brief: (§1)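 Kinome-wide selectivity panel run by the KINOMEscan method, with the test compound at a single concentration of 1 μM. Wild-type and mutant kinases were profiled in the same screen.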

[2] = molecular target: SRSF protein kinase 3 (Homo sapiens) (UniProt Q9UPE1); experiment: Binding affinity to wild-type human partial length SRPK3 (P41 to P567 residues) expressed in bacterial expression system assessed as residual binding level at 1 uM by Kinomescan method relative to control
[3] = molecular target: Ribosomal protein S6 kinase beta-1 (Homo sapiens) (UniProt P23443); experiment: Binding affinity to wild-type human partial length S6K1 (M1 to S421 residues) expressed in mammalian expression system assessed as residual binding level at 1 uM by Kinomescan method relative to control
Ribosomal protein S6 kinase beta-1 (Homo sapiens), sequence (P23443 whole entry, looked up, the tested form may be a part): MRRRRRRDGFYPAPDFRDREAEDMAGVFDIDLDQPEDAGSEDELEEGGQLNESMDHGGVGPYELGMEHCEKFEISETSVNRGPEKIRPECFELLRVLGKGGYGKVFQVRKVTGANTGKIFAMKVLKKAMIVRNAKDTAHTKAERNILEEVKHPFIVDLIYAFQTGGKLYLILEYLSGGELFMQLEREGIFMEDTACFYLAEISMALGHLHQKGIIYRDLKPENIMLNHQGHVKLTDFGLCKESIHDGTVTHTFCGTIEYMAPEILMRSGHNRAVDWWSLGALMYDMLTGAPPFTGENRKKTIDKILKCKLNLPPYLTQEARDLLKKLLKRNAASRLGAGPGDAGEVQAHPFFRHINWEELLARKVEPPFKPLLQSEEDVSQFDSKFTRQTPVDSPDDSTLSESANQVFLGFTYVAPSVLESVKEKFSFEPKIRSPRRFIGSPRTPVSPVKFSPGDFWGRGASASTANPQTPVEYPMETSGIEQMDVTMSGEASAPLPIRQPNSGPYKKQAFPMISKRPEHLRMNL

[4] = test system: Epidermal growth factor receptor (Homo sapiens), P00533 [UNDEFINED MUTATION]; experiment: Binding affinity to human partial length EGFR L747-T751del/Sins mutant expressed in bacterial expression system assessed as residual binding level at 1 uM by Kinomescan method relative to control; method in brief: as §1
[5] = molecular target: Serine/threonine-protein kinase Nek2 (Homo sapiens) (UniProt P51955); experiment: Binding affinity to wild-type human partial length NEK2 (M1 to K309 residues) expressed in bacterial expression system assessed as residual binding level at 1 uM by Kinomescan method relative to control
[6] = molecular target: Testis-specific serine/threonine-protein kinase 1 (Homo sapiens) (UniProt Q9BXA7); experiment: Binding affinity to wild-type human full length TSSK1B (M1 to Q367 residues) expressed in bacterial expression system assessed as residual binding level at 1 uM by Kinomescan method relative to control
Testis-specific serine/threonine-protein kinase 1 (Homo sapiens), sequence (Q9BXA7 whole entry, the tested form may be a part): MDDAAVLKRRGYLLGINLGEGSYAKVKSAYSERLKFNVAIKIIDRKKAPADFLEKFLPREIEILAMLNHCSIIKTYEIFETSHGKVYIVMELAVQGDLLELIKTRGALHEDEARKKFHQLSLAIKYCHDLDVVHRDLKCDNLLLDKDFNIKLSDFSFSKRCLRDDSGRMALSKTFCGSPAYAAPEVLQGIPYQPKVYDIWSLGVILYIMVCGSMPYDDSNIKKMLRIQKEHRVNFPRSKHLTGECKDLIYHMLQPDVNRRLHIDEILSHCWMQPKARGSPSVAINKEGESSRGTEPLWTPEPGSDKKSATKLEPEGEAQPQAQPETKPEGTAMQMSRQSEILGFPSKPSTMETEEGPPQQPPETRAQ

[7] = molecular target: Calcium/calmodulin-dependent protein kinase type IV (Homo sapiens) (UniProt Q16566); experiment: Binding affinity to wild-type human partial length CAMK4 (A22 to A322 residues) expressed in bacterial expression system assessed as residual binding level at 1 uM by Kinomescan method relative to control
BaF3 = experiment: Antiproliferative activity against mouse BAF3 cells assessed as reduction in cell viability after 72 hrs by MTS assay; format: cell-based; conditions: BaF3, 72 h
[8] = molecular target: Tyrosine-protein kinase HCK (Homo sapiens) (UniProt P08631); experiment: Binding affinity to wild-type human full length HCK (M22 to P526 residues) expressed in bacterial expression system assessed as residual binding level at 1 uM by Kinomescan method relative to control
Method in brief: (§2)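 Single-point kinome-wide KINOMEscan binding panel, test compound at 1 μM, run by the provider's standard protocol.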

[9] = molecular target: Phosphatidylinositol 5-phosphate 4-kinase type-2 beta (Homo sapiens) (UniProt P78356); experiment: Binding affinity to wild-type human full length PIP5K2B (M1 to T416 residues) expressed in bacterial expression system assessed as residual binding level at 1 uM by Kinomescan method relative to control; method in brief: as §2
CYP3A4 = CYP3A4 (Homo sapiens, UniProt P08684); experiment: Residual activity of CYP3A4 in human liver microsomes at 10 uM using midazolam 1-hydroxylase as substrate preincubated for 5 mins followed by NADPH addition measured after 15 mins by LC/MS/MS analysis relative to control; conditions: probe midazolam (1-hydroxylation)
CYP3A4, sequence (P08684 whole entry, the tested form may be a part): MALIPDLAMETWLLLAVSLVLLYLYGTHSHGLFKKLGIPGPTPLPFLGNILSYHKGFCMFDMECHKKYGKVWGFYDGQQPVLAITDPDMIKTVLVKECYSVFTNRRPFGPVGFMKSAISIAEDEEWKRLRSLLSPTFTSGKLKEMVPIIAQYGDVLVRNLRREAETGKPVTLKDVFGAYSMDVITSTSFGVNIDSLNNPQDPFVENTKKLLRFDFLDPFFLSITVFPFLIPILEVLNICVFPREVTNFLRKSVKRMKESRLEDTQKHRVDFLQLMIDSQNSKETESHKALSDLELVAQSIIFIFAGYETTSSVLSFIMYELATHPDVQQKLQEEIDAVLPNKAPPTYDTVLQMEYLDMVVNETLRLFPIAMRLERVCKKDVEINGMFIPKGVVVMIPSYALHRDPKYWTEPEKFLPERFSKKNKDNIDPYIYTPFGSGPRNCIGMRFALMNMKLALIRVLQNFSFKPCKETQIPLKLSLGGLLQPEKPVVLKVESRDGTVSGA

[10] = molecular target: G protein-coupled receptor kinase 4 (Homo sapiens) (UniProt P32298); experiment: Binding affinity to wild-type human full length GRK4 (M1 to C578 residues) expressed in bacterial expression system assessed as residual binding level at 1 uM by Kinomescan method relative to control
[11] = molecular target: Phosphatidylinositol 4,5-bisphosphate 3-kinase catalytic subunit gamma isoform (Homo sapiens) (UniProt P48736); experiment: Binding affinity to wild-type human partial length PIK3CG (S144 to A1102 residues) expressed in mammalian expression system assessed as residual binding level at 1 uM by Kinomescan method relative to control
Phosphatidylinositol 4,5-bisphosphate 3-kinase catalytic subunit gamma isoform (Homo sapiens), sequence (P48736 whole entry, looked up, the tested form may be a part, canonical isoform): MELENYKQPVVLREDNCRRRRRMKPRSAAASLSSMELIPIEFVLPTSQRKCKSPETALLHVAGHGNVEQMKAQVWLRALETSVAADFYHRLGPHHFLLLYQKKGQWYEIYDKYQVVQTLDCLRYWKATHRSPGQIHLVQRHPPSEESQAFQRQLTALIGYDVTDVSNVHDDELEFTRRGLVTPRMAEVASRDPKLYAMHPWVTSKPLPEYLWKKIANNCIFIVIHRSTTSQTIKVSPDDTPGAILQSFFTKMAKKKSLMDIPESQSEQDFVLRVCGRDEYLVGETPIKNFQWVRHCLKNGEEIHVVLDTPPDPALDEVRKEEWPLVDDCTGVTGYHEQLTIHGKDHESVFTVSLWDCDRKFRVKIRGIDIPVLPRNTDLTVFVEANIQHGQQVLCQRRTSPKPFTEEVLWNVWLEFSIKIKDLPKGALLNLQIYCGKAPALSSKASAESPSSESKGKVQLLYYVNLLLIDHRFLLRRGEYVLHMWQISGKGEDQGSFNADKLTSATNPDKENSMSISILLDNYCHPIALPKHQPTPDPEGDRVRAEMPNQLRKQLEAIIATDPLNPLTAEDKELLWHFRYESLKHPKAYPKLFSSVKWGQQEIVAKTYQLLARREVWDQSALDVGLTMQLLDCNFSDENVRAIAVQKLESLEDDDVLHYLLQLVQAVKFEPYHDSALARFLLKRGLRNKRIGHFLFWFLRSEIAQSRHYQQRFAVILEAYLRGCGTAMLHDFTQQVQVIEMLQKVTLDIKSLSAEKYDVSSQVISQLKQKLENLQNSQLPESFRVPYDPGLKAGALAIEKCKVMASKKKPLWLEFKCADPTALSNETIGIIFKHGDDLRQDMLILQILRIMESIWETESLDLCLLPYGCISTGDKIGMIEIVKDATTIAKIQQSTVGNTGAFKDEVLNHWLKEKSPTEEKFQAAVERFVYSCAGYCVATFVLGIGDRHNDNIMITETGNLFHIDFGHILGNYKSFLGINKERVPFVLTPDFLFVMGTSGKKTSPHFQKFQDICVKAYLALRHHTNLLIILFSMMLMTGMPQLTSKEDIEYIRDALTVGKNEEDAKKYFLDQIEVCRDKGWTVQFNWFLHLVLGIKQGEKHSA

[12] = molecular target: Receptor-type tyrosine-protein kinase FLT3 (Homo sapiens) (UniProt P36888); experiment: Binding affinity to wild-type human partial length autoinhibited FLT3 (H564 to Y969 residues) expressed in mammalian expression system assessed as residual binding level at 1 uM by Kinomescan method relative to control
[13] = molecular target: Serine/threonine-protein kinase PAK 6 (Homo sapiens) (UniProt Q9NQU5); experiment: Binding affinity to wild-type human partial length PAK6 (N298 to C681 residues) expressed in bacterial expression system assessed as residual binding level at 1 uM by Kinomescan method relative to control
Serine/threonine-protein kinase PAK 6 (Homo sapiens), sequence (Q9NQU5 whole entry, looked up, the tested form may be a part): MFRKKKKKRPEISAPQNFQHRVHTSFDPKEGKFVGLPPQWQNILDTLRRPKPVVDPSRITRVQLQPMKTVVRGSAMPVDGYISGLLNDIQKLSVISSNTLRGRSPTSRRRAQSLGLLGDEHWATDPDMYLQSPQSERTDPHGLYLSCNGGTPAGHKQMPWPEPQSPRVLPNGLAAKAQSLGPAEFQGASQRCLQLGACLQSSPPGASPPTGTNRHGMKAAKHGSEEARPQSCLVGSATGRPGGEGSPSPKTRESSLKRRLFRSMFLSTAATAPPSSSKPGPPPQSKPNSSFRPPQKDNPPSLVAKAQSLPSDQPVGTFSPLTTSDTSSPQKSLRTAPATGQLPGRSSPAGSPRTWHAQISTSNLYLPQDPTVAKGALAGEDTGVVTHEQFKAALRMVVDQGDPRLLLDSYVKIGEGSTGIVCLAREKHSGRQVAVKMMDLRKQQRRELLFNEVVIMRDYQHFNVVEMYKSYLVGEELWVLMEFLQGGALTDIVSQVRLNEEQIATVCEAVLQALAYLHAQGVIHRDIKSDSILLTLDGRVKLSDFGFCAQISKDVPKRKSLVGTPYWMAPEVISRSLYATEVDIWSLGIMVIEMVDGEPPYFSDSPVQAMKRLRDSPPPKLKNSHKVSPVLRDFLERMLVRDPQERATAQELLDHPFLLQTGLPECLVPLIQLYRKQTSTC

[14] = test system: Epidermal growth factor receptor (Homo sapiens), P00533 [L858R,T790M]; experiment: Binding affinity to human partial length EGFR L858R/T790M double mutant (R669 to V1011 residues) expressed in mammalian expression system assessed as residual binding level at 1 uM by Kinomescan method relative to control; method in brief: as §1
[15] = molecular target: Serine/threonine-protein kinase RIO1 (Homo sapiens) (UniProt Q9BRS2); experiment: Binding affinity to wild-type human full length RIOK1 (M1 to K568 residues) expressed in bacterial expression system assessed as residual binding level at 1 uM by Kinomescan method relative to control; method in brief: as §2
Serine/threonine-protein kinase RIO1 (Homo sapiens), sequence (Q9BRS2 whole entry, the tested form may be a part): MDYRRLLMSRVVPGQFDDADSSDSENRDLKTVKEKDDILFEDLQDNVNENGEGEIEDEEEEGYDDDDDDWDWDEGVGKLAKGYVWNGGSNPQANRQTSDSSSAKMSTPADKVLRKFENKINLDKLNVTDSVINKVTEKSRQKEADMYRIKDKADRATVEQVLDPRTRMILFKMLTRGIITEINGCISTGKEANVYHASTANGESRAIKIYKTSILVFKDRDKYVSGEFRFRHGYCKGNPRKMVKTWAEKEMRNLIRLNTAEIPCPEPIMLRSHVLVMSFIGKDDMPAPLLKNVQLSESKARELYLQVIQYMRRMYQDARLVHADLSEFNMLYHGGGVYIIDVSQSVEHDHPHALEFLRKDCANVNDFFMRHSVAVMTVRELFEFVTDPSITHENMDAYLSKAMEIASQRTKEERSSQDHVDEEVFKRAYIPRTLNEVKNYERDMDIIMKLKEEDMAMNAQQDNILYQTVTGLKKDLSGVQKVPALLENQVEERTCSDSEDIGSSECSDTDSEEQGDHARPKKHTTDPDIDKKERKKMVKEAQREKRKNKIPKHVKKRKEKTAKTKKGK

[16] = molecular target: Mitogen-activated protein kinase kinase kinase 7 (Homo sapiens) (UniProt O43318); experiment: Binding affinity to wild-type human partial length TAK1 (M1 to Q303 residues) expressed in mammalian expression system assessed as residual binding level at 1 uM by Kinomescan method relative to control
[17] = molecular target: Tyrosine-protein kinase Blk (Homo sapiens, UniProt P51451); experiment: Inhibition of recombinant full length His-tagged human Blk cytoplasmic domain expressed in Baculovirus expression system by Z-LYTE assay
Insulin receptor = Insulin receptor (Homo sapiens, UniProt P06213); experiment: Inhibition of recombinant His-tagged human InsR (1011 to 1382 residues) expressed in baculovirus expression system by Z-LYTE assay
[18] = molecular target: Casein kinase I isoform epsilon (Homo sapiens) (UniProt P49674); experiment: Binding affinity to wild-type human full length CSNK1E (M1 to K416 residues) expressed in bacterial expression system assessed as residual binding level at 1 uM by Kinomescan method relative to control
Casein kinase I isoform epsilon (Homo sapiens), sequence (P49674 whole entry, looked up, the tested form may be a part, canonical isoform): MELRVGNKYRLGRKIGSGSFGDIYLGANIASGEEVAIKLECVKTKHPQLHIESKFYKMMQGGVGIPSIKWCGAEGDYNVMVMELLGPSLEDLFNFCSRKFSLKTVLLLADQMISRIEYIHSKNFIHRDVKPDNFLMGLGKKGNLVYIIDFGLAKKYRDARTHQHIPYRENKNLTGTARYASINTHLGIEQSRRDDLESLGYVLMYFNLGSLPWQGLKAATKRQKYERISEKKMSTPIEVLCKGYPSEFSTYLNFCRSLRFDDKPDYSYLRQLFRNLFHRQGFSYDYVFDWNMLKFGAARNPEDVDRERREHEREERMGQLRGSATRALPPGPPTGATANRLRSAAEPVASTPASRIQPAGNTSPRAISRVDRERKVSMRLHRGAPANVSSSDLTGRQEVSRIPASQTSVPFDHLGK

[19] = Drug uptake in mouse plasma at 10 mg/kg, po after 8 hrs; format: ADME, organism-based
[20] = molecular target: Serine/threonine-protein kinase Sgk3 (Homo sapiens) (UniProt Q96BR1); experiment: Binding affinity to wild-type human partial length SGK3 (M119 to L496 residues) expressed in mammalian expression system assessed as residual binding level at 1 uM by Kinomescan method relative to control
[21] = molecular target: Bone morphogenetic protein receptor type-2 (Homo sapiens) (UniProt Q13873); experiment: Binding affinity to wild-type human partial length BMPR2 (R179 to Q526 residues) expressed in mammalian expression system assessed as residual binding level at 1 uM by Kinomescan method relative to control
[22] = molecular target: Tyrosine-protein kinase receptor TYRO3 (Homo sapiens) (UniProt Q06418); experiment: Binding affinity to wild-type human partial length TYRO3 (S497 to T814 residues) expressed in bacterial expression system assessed as residual binding level at 1 uM by Kinomescan method relative to control
Tyrosine-protein kinase receptor TYRO3 (Homo sapiens), sequence (Q06418 whole entry, the tested form may be a part): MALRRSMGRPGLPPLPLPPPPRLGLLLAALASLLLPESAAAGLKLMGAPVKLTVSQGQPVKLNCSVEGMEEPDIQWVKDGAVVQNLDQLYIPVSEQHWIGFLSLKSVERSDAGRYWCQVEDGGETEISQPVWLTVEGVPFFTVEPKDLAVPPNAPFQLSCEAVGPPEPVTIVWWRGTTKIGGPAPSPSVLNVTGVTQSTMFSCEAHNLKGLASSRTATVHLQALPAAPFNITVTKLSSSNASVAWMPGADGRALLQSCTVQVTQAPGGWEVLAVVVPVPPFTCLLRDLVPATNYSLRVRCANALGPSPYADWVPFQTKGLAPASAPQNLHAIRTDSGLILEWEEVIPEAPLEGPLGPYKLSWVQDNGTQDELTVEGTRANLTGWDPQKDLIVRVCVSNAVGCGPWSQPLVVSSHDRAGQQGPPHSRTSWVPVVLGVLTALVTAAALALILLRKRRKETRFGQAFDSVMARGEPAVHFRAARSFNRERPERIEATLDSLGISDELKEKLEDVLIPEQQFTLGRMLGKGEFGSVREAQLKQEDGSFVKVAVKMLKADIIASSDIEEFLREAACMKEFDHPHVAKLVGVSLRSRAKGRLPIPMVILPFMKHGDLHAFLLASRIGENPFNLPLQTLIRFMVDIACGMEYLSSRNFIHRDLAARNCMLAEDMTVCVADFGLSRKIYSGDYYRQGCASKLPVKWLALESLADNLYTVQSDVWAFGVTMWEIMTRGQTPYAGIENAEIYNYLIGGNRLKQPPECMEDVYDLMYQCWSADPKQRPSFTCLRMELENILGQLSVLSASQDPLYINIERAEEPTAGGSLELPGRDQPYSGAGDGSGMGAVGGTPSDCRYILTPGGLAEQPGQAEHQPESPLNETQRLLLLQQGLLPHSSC

**Q.** Which results are given for `C=CC(=O)Nc1cc(Nc2ncc(Cl)c(Nc3ccccc3S(=O)(=O)C(C)C)n2)c(OC)cc1N(C)CCN(C)C`?
**A.** Activity [1]: 26%; Activity [2]: 77%; Activity [3]: 94%; Activity [4]: 0.45%; Activity [5]: 83%; Activity [6]: 12%; Activity [7]: 9.4%; EC50 (BaF3): > 5000 nM; Activity [8]: 49%; Activity [9]: 55%; Activity at […], 10 µM (CYP3A4): 44%; Activity [10]: 91%; Activity [11]: 98%; Activity [12]: 85%; Activity [13]: 96%; Activity [14]: 0.95%; Activity [15]: 92%; Activity [16]: 35%; IC50 [17]: 8 nM; IC50 (Insulin receptor): 8 nM; Activity [18]: 100%; concentration at 8 h [19]: 0.01 µM; Activity [20]: 53%; Activity [21]: 95%; Activity [22]: 51%
